Assays:
[1] = biological target: Serine/threonine-protein kinase 10 (Homo sapiens) (UniProt O94804); assay: Binding affinity to wild-type human partial length LOK (E16 to V314 residues) expressed in bacterial expression system assessed as residual binding level at 10000 nM by Kinomescan method relative to control
Outline: (§1)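 KINOMEScan competition binding panel run at 10,000 nM compound, with results expressed as percent of control binding. S(10) is the fraction of non-mutant kinases below 10% of control, out of 395 tested.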

[2] = Toxicity in athymic NU-Fox1nu nude mouse xenografted with human HCC827 cells assessed as effect on body weight at 20 to 50 mg/kg, po dosed via gavage for 5 days/week for 2 consecutive weeks; format: organism-based; details: in vivo, 120 h
Outline: (§2)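 Male athymic NU-Fox1nu nude mice, 6–8 weeks old, were inoculated subcutaneously at the left flank with 5x10^6 HCC827 (exon 19 Del E746_A750) cells. Oral gavage began at a mean tumor size of about 500 mm³, in 1% methylcellulose/0.5% Tween 80/98.5% water, once daily on days 1-5 and 8-12. Tumor volume (V = 0.5 a × b², caliper) and body weight were tracked.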

[3] = biological target: T1, Tyrosine-protein kinase TXK (Homo sapiens) (UniProt P42681); assay: Binding affinity to wild-type human partial length TXK (L238 to W527 residues) expressed in bacterial expression system assessed as residual binding level at 10000 nM by Kinomescan method relative to control; outline: as §1
T1 sequence (whole entry): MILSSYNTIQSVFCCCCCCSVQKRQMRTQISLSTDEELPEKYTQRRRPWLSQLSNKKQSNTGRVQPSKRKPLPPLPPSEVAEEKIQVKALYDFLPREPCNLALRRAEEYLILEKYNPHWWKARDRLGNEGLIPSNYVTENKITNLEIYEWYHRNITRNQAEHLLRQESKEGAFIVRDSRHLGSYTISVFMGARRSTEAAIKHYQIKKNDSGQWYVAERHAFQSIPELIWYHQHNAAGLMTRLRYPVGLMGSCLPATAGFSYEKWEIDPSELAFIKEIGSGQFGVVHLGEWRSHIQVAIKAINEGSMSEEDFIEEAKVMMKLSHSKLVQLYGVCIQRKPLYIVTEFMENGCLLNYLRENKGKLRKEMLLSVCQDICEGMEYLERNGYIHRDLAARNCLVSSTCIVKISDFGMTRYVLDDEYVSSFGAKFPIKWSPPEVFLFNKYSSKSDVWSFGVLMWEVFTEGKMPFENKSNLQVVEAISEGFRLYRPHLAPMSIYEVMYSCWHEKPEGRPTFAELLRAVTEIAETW

HCC827 = assay: Cytotoxicity in human HCC827 cells assessed as reduction in cell viability incubated for 96 hrs by MTS method; format: functional
NCI-H1975 [4] = assay: Antitumor activity against human NCI-H1975 cells xenografted in nude BALB/c mouse assessed as inhibition of tumor growth at 50 mg/kg, po QD for 15 days relative to control; format: functional
Outline: (§3)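 H1975 cells were grown in RPMI1640 with 10% heat-inactivated FBS at 37 °C, 5% CO2, and passaged by trypsin-EDTA. 5x10^6 cells in 0.1 ml PBS were injected subcutaneously at the right flank of BALB/c nude mice. Oral QD dosing for 15 days began at a mean tumor size of 147 mm³, n = 5 per group.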

[5] = biological target: Receptor tyrosine-protein kinase erbB-4 (Homo sapiens) (UniProt Q15303); assay: Binding affinity to wild-type human partial length ERBB4 (L690 to K994 residues) expressed in bacterial expression system assessed as residual binding level at 10000 nM by Kinomescan method relative to control; outline: as §1
[6] = biological target: Tyrosine-protein kinase Blk (Homo sapiens) (UniProt P51451); assay: Binding affinity to wild-type human partial length BLK (G211 to L503 residues) expressed in bacterial expression system assessed as residual binding level at 10000 nM by Kinomescan method relative to control; outline: as §1
[7] = Inhibition of GST-tagged human EGFR D770GY mutant using poly(Glu, Tyr) 4:1 substrate incubated for 120 mins by kinase-Glo plus luminescent kinase assay
[8] = biological target: T2, Tyrosine-protein kinase Tec (Homo sapiens) (UniProt P42680); assay: Binding affinity to wild-type human partial length TEC (L341 to D620 residues) expressed in bacterial expression system assessed as residual binding level at 10000 nM by Kinomescan method relative to control; outline: as §1
T2 sequence (whole entry): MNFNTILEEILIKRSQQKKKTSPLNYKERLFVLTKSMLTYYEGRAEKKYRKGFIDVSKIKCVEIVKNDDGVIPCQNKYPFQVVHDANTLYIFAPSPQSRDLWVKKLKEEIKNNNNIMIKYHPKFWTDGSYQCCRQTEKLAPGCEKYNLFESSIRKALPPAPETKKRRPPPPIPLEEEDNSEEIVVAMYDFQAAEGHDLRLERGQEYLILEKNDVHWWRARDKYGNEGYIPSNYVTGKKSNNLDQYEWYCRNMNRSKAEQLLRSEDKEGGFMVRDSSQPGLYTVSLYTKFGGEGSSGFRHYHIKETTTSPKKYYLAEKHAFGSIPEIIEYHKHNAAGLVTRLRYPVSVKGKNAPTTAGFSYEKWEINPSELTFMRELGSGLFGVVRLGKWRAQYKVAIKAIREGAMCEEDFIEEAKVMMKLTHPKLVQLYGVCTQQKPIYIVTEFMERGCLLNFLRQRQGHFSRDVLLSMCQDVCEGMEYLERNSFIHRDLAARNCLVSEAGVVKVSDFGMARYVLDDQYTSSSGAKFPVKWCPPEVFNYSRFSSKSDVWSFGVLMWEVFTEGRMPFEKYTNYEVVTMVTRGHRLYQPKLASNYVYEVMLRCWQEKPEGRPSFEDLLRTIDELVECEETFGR

[9] = Toxicity in nude BALB/c mouse xenografted with human NCI-H1975 cells assessed as induction of body weight loss at 50 mg/kg, po QD for 15 days relative to control; format: organism-based; details: in vivo, 360 h; outline: as §3
in vivo [10] = details: rat, po, 23.6 mg/kg
NCI-H1975 [11] = details: Homo sapiens, at 312.5 to 20000 nM
[12] = Cmax in rat at 23.6 mg/kg, po; format: ADME, organism-based; set-up: dose 23.6 mg/kg, route oral; details: in vivo
Outline: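 Rat pharmacokinetics: single IV injection at 5 mg/kg or oral dosing at 20 mg/kg (23.6 mg/kg oral for one compound). Plasma parameters t1/2, CL, Vss, AUC(0-inf), Cmax, Tmax and oral bioavailability F were derived from the concentration–time profiles.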

[13] = Toxicity in athymic NU-Fox1nu nude mouse xenografted with human HCC827 cells assessed as induction of adverse effects at 20 to 50 mg/kg, po dosed via gavage for 5 days/week for 2 consecutive weeks; format: organism-based; details: in vivo, 120 h; outline: as §2
in vivo [14] = details: rat, po, 23.6 mg/kg; remark: listed apart in the source
[15] = biological target: Tyrosine-protein kinase BTK (Homo sapiens) (UniProt Q06187); assay: Binding affinity to wild-type human full length BTK (M1 to S659 residues) expressed in mammalian expression system assessed as residual binding level at 10000 nM by Kinomescan method relative to control; outline: as §1
Tyrosine-protein kinase BTK (Homo sapiens), sequence (Q06187 whole entry, the tested form may be a part): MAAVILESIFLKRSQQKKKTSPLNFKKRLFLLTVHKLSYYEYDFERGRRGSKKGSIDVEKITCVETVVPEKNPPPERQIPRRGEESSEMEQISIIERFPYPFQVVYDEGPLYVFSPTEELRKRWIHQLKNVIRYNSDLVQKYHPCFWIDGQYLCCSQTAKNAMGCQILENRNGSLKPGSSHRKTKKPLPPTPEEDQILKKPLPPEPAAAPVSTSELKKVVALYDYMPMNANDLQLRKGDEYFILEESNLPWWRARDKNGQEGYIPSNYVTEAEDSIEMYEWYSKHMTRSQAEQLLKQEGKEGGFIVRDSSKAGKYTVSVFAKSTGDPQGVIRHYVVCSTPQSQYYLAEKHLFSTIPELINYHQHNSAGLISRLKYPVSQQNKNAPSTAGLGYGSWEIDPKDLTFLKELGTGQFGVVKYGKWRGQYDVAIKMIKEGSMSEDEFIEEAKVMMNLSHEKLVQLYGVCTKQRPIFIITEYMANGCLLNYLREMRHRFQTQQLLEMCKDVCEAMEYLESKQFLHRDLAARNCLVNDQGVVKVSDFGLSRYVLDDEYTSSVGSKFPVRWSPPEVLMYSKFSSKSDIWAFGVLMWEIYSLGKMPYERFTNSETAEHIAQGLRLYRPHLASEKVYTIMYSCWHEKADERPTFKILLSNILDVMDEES

Serine/threonine-protein kinase 10 (Homo sapiens), sequence (O94804 whole entry, looked up, the tested form may be a part): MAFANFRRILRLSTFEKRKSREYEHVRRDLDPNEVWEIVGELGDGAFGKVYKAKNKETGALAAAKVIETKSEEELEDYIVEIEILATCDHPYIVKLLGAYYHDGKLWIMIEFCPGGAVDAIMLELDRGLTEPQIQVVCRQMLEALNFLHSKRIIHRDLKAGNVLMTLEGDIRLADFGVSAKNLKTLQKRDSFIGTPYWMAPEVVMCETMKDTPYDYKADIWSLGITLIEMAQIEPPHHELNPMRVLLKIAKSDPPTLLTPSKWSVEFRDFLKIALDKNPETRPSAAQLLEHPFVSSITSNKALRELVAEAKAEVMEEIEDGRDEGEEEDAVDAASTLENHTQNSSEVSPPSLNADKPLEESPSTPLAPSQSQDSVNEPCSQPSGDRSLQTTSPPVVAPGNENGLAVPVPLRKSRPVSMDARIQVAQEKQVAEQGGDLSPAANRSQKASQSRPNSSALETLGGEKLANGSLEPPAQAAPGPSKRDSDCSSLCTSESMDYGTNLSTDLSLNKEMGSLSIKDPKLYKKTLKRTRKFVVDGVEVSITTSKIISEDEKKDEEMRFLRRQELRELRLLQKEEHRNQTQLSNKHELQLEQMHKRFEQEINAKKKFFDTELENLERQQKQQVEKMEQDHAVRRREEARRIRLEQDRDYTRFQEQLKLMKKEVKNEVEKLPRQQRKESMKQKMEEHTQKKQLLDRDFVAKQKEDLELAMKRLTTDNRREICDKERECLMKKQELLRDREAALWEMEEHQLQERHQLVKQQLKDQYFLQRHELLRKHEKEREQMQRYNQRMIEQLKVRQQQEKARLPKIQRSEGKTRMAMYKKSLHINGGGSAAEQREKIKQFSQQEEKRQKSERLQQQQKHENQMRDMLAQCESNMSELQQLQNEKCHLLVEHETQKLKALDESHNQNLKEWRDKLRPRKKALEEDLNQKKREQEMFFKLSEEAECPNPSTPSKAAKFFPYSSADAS
Receptor tyrosine-protein kinase erbB-4 (Homo sapiens), sequence (Q15303 whole entry, the tested form may be a part): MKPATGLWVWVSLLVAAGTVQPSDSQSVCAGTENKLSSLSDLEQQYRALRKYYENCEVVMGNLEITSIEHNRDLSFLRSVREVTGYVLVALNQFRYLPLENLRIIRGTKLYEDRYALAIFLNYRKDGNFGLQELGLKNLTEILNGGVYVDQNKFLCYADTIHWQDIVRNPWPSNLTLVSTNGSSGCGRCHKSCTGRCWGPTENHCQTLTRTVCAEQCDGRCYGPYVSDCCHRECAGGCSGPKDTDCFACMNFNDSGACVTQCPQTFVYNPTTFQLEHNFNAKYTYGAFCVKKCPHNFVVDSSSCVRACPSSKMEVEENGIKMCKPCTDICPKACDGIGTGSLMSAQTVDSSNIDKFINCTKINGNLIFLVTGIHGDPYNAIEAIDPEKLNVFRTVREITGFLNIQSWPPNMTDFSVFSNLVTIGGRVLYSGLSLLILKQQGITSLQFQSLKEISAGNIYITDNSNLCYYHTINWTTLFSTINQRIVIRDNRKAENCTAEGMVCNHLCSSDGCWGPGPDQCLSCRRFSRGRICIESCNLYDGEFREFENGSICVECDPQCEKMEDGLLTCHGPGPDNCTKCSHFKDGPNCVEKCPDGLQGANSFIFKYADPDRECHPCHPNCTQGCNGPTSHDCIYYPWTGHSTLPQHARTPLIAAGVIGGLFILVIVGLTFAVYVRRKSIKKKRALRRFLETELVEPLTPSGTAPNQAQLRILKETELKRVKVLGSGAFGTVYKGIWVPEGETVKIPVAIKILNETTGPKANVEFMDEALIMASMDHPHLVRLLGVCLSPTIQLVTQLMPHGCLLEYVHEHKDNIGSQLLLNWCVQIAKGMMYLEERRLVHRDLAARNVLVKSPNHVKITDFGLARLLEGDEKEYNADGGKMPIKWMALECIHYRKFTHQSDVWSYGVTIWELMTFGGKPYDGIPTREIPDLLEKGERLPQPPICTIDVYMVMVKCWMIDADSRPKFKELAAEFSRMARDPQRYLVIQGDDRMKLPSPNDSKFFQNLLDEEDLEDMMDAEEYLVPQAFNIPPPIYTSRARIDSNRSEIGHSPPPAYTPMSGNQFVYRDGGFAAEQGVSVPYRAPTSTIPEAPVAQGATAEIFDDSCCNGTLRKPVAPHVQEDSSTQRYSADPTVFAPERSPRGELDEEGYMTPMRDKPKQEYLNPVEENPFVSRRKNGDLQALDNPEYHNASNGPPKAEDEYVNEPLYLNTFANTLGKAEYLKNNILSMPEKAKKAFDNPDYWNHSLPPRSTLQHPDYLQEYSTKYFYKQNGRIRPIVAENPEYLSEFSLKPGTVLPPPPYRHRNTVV
Tyrosine-protein kinase Blk (Homo sapiens), sequence (P51451 2-505 limits assumed): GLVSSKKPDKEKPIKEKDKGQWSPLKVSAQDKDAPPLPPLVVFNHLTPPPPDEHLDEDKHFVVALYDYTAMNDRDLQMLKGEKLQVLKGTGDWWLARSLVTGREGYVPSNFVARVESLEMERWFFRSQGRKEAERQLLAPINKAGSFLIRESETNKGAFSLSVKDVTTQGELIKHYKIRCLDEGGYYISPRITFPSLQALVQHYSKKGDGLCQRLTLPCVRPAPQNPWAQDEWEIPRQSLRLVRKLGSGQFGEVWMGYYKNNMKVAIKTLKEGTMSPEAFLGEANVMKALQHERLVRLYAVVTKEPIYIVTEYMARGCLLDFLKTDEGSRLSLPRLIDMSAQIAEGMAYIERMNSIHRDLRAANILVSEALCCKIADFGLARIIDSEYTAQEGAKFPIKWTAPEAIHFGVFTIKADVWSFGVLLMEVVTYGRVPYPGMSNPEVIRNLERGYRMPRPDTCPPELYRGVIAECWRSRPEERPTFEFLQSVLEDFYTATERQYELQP

CN(C)C/C=C/C(=O)Nc1cccc(-c2c(-c3ccccc3)oc3ncnc(N[C@H](CO)c4ccccc4)c23)c1
Activity [1]: < 10% | Activity [2]: Non-Toxic | Activity [3]: < 10% | CC50 (HCC827): 25 nM | TGI (NCI-H1975 [4]): 34% | Activity [5]: 0.05% | Activity [6]: 0.25% | IC50 [7]: 0.033 nM | Activity [8]: 5.6% | Activity [9]: Non-Toxic | AUC(0-inf) (in vivo [10]): 2980 ng·h/mL | inhibition (NCI-H1975 [11]): Dose-dependent effect | Cmax [12]: 508 ng/mL | Activity [13]: Non-Toxic | half-life (in vivo [14]): 3.4 h | Activity [15]: 3%
